Test results reported in ChEMBL document CHEMBL1687780, “Mutations in 23S rRNA at the peptidyl transferase center and their relationship to linezolid binding and cross-resistance” (2010).
Values after ≈ are worked out from the molar mass of the structure shown.

Assays:
Format in all cases: functional
[1] = test system: Mycolicibacterium smegmatis; test: Antibacterial activity against Mycobacterium smegmatis SZ558 after 24 generation times
Outline: (§1)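 M. smegmatis SMR5 strains with one rRNA operon on a plasmid integrated at attB, grown in LB + 0.05% Tween 80 at 37°C to visible growth, diluted to OD600 0.02, and mixed 1:1 with 2-fold antibiotic dilutions. Tested ranges were linezolid 0.125–64 μg/ml and chloramphenicol, clindamycin, valnemulin 1–512 μg/ml. Incubation ran 37°C for 24 generation times of each strain. MIC was the lowest concentration with complete visual inhibition. Parent/wild-type controls were on each plate.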

[2] = test system: Mycolicibacterium smegmatis; test: Antibacterial activity against wild type Mycobacterium smegmatis after 24 generation times; outline: as §1
[3] = test system: Mycolicibacterium smegmatis; test: Antibacterial activity against Mycobacterium smegmatis harboring 23S rRNA A2058G mutant after 24 generation times; outline: as §1
[4] = test system: Mycolicibacterium smegmatis; test: Antibacterial activity against Mycobacterium smegmatis harboring 23S rRNA G2032C mutant after 24 generation times; outline: as §1
[5] = test system: Mycolicibacterium smegmatis; test: Antibacterial activity against Mycobacterium smegmatis harboring 23S rRNA A2453U mutant after 24 generation times; outline: as §1
[6] = test system: Mycolicibacterium smegmatis; test: Antibacterial activity against Mycobacterium smegmatis harboring 23S rRNA C2499U mutant after 24 generation times; outline: as §1
[7] = test system: Mycolicibacterium smegmatis; test: Antibacterial activity against Mycobacterium smegmatis harboring 23S rRNA A2503G mutant after 24 generation times; outline: as §1
[8] = test system: Mycolicibacterium smegmatis; test: Antibacterial activity against Mycobacterium smegmatis harboring 23S rRNA G2505A mutant after 24 generation times; outline: as §1
[9] = test system: Mycolicibacterium smegmatis; test: Antibacterial activity against Mycobacterium smegmatis harboring 23S rRNA C2571G mutant after 24 generation times; outline: as §1
[10] = test system: Mycolicibacterium smegmatis; test: Antibacterial activity against Mycobacterium smegmatis harboring 23S rRNA G2576U mutant after 24 generation times; outline: as §1
[11] = test system: Mycolicibacterium smegmatis; test: Antibacterial activity against Mycobacterium smegmatis harboring 23S rRNA C2612A mutant after 24 generation times; outline: as §1
[12] = test system: Mycolicibacterium smegmatis; test: Antibacterial activity against Mycobacterium smegmatis harboring 23S rRNA C2499A2 mutant after 24 generation times; outline: as §1
[13] = test system: Mycolicibacterium smegmatis; test: Antibacterial activity against Mycobacterium smegmatis harboring 23S rRNA G2032A, C2499A mutant after 24 generation times; outline: as §1
[14] = test system: Mycolicibacterium smegmatis; test: Antibacterial activity against Mycobacterium smegmatis harboring 23S rRNA G2032A mutant after 24 generation times; outline: as §1
[15] = test system: Mycolicibacterium smegmatis; test: Antibacterial activity against Mycobacterium smegmatis harboring 23S rRNA G2032A, U2504G mutant after 24 generation times; outline: as §1
[16] = test system: Mycolicibacterium smegmatis; test: Antibacterial activity against Mycobacterium smegmatis harboring 23S rRNA U2504G mutant after 24 generation times; outline: as §1
[17] = test system: Mycolicibacterium smegmatis; test: Antibacterial activity against Mycobacterium smegmatis harboring 23S rRNA C2055A, U2504G mutant after 24 generation times; outline: as §1
[18] = test system: Mycolicibacterium smegmatis; test: Antibacterial activity against Mycobacterium smegmatis harboring 23S rRNA C2055A mutant after 24 generation times; outline: as §1
[19] = test system: Mycolicibacterium smegmatis; test: Antibacterial activity against Mycobacterium smegmatis harboring 23S rRNA C2055A, A2572U mutant after 24 generation times; outline: as §1
[20] = test system: Mycolicibacterium smegmatis; test: Antibacterial activity against Mycobacterium smegmatis harboring 23S rRNA A2572U1 mutant after 24 generation times; outline: as §1

Structure (SMILES)	MIC [1] [µg/mL]	MIC [2] [µg/mL]	MIC [3] [µg/mL]	MIC [4] [µg/mL]	MIC [5] [µg/mL]	MIC [6] [µg/mL]	MIC [7] [µg/mL]	MIC [8] [µg/mL]	MIC [9] [µg/mL]	MIC [10] [µg/mL]	MIC [11] [µg/mL]	MIC [12] [µg/mL]	MIC [13] [µg/mL]	MIC [14] [µg/mL]	MIC [15] [µg/mL]	MIC [16] [µg/mL]	MIC [17] [µg/mL]	MIC [18] [µg/mL]	MIC [19] [µg/mL]	MIC [20] [µg/mL]
O=C(N[C@H](CO)[C@H](O)c1ccc([N+](=O)[O-])cc1)C(Cl)Cl [CHLORAMPHENICOL]	32 (≈ 99 µM)	32 (≈ 99 µM)	32 (≈ 99 µM)	32 (≈ 99 µM)	32 (≈ 99 µM)	32 (≈ 99 µM)	128 (≈ 396 µM)	128 (≈ 396 µM)	32 (≈ 99 µM)	256 (≈ 792 µM)	64 (≈ 198 µM)	32 (≈ 99 µM)	64 (≈ 198 µM)	32 (≈ 99 µM)	256 (≈ 792 µM)	512 (≈ 1580 µM)	128 (≈ 396 µM)	32 (≈ 99 µM)	64 (≈ 198 µM)	8 (≈ 24.8 µM)
CCC[C@@H]1C[C@@H](C(=O)N[C@@H]([C@H]2O[C@H](SC)[C@H](O)[C@@H](O)[C@H]2O)[C@H](C)Cl)N(C)C1 [CLINDAMYCIN]	16 (≈ 37.6 µM)	16 (≈ 37.6 µM)	> 1030	128 (≈ 301 µM)	32 (≈ 75.3 µM)	16 (≈ 37.6 µM)	8 (≈ 18.8 µM)	16 (≈ 37.6 µM)	16 (≈ 37.6 µM)	64 (≈ 151 µM)	16 (≈ 37.6 µM)	16 (≈ 37.6 µM)	16 (≈ 37.6 µM)	32 (≈ 75.3 µM)	16 (≈ 37.6 µM)	16 (≈ 37.6 µM)	16 (≈ 37.6 µM)	32 (≈ 75.3 µM)	512 (≈ 1200 µM)	16 (≈ 37.6 µM)
CC(=O)NC[C@H]1CN(c2ccc(N3CCOCC3)c(F)c2)C(=O)O1 [LINEZOLID]	2 (≈ 5.93 µM)	2 (≈ 5.93 µM)	2 (≈ 5.93 µM)	4 (≈ 11.9 µM)	4 (≈ 11.9 µM)	2 (≈ 5.93 µM)	8 (≈ 23.7 µM)	16 (≈ 47.4 µM)	4 (≈ 11.9 µM)	64 (≈ 190 µM)	4 (≈ 11.9 µM)	2 (≈ 5.93 µM)	8 (≈ 23.7 µM)	2 (≈ 5.93 µM)	64 (≈ 190 µM)	8 (≈ 23.7 µM)	32 (≈ 94.9 µM)	0.5 (≈ 1.48 µM)	64 (≈ 190 µM)	4 (≈ 11.9 µM)
C=C[C@]1(C)C[C@@H](OC(=O)CSC(C)(C)CNC(=O)[C@H](N)C(C)C)[C@]2(C)[C@H](C)CC[C@]3(CCC(=O)[C@H]32)[C@@H](C)[C@@H]1O [VALNEMULIN]	32 (≈ 56.7 µM)	32 (≈ 56.7 µM)	64 (≈ 113 µM)	128 (≈ 227 µM)	64 (≈ 113 µM)	32 (≈ 56.7 µM)	32 (≈ 56.7 µM)	32 (≈ 56.7 µM)	32 (≈ 56.7 µM)	32 (≈ 56.7 µM)	32 (≈ 56.7 µM)	64 (≈ 113 µM)	128 (≈ 227 µM)	128 (≈ 227 µM)	128 (≈ 227 µM)	64 (≈ 113 µM)	64 (≈ 113 µM)	64 (≈ 113 µM)	128 (≈ 227 µM)	128 (≈ 227 µM)
